MT stabilizer – microtubule stabilizers in HeLa cells | HeLa tubulin immunostaining HCS, 24 h; share of cells brighter than vehicle mean+2SD | % tubulin-high responders, % at 10 µM | 0.83% of 200,000 active | AID 2205;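 active means plate Z-score above 3 for both tubulin-high and condensed-nucleus cell shares, with cell loss under 80%, at 10 µM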;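 further: anti alpha tubulin signal scored within the nucleus-defined area of each cell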
BaF3 tox – counter-screen for JAK2V617F inhibitors: parental Ba/F3 viability inhibitors; CellTiter-Glo ATP luminescence; inhibition, % at 5.6 µM; 1.1% of 220,000 active; AID 1486;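 active means inhibition above a per-campaign cutoff, the mean inhibition of all tested compounds plus 3 SD, cut at about 27% in these data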
APP transl inh – APP translation inhibition; inhibition, % at 2 µM; SH-SY5Y APP 5'UTR-luciferase reporter, luminescence; 0.82% of 190,000 active;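 active means inhibition above a set limit, derived from the sample mean plus 3 SD, cut at about 45% in these data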
b-catenin transl – alters nuclear translocation of beta-catenin in HeLa cells. immunofluorescence imaging. nuclear translocation activity, % at 5 µM. AID 1665. 0.3% of 190,000 active;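 active means nuclear translocation activity above 50% at 5 µM, with a well cell count of 50 or more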;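 further: per-cell ratio of nuclear to cytoplasmic median beta-catenin stain intensity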
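assay system = human HeLa cells, endogenous beta-catenin | times = compound treatment 24 h, 37°C, 5% CO2 | detection = Anti-beta-catenin immunofluorescence on PFA-fixed, Triton-permeabilized cells, DAPI nuclei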
L major viab – reduces viability of Leishmania major promastigotes; resazurin fluorescence viability; inhibition, % at 10 µM; 9% of 200,000 active; AID 1063; in the data active means inhibition above about 50%;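 further: promastigotes grown with compound for 44 hours at 28 °C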
Ba/F3 V617F tox – lowers viability of Ba/F3 cells expressing EpoR and JAK2V617F; inhibition, % at 5.6 µM; AID 1446; ATP luminescence; 1.1% of 220,000 active;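 active means inhibition above the campaign mean plus 3 SD over all tested compounds, cut at about 24% in these data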;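 further: cytokine-independent growth of Ba/F3 cells driven by EpoR plus mutant JAK2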
Large screens that a line does not name were inactive. Hits are enriched below; roughly 9.6% of the tested compounds scored in any of these assays.

C=C(CCC(=O)c1ccccc1)C(=O)c1ccccc1	L major viab 100
COc1ccc(-n2c(C)cc(C(=O)CN3C(=O)c4ccccc4C3=O)c2C)cc1	none
CCC(C)(C)NC(=O)C(c1ccccc1F)N(Cc1ccco1)C(=O)c1csnn1 (stereo not drawn)	L major viab 57
O=C(NC1CCN(Cc2ccccc2)CC1)C12CC3CC(CC(C3)C1)C2	L major viab 88
CC(=O)Cc1nsc(NC(=O)c2ccc(-c3ccc(Cl)cc3Cl)o2)n1	none (no result: b-catenin transl)
COc1cc(NC(=O)c2ccc(COCC(F)(F)F)cc2)cc(OC)c1OC	none
COc1nc(N/N=C/c2ccc(-c3ccccc3[N+](=O)[O-])o2)nc(N2CCOCC2)n1	L major viab 86
O=C(CN1CCN(Cc2ccccc2)CC1)Nc1ccc(S(=O)(=O)N2CCOCC2)cc1	none
CCOc1ccccc1OCCCOc1ccc(C)cc1Br	none
CCOC(=O)c1c(NC(=O)C2=C(C)NC(=S)NC2c2ccc(F)cc2)sc(C)c1C (stereo not drawn)	L major viab 82.0 (no result: b-catenin transl)
Cc1cc(C)c2nc(Cl)c(C3NC(=O)c4ccccc4N3)cc2c1 (stereo not drawn)	none
COc1ccc(Cn2nnnc2C(c2cccnc2)N2CCN(c3ccc(O)cc3)CC2)cc1 (stereo not drawn)	L major viab 94
O=C(N/N=C/c1ccncc1)C12CC3CC(CC(C3)C1)C2	none
Cc1noc(C)c1COc1cccc(C(=O)OC(C)C(=O)Nc2ccc3c(c2)OCO3)c1 (stereo not drawn)	MT stabilizer 25.5, b-catenin transl 95.0, L major viab 59.4
COCCNC(=O)c1cc2sc3ccccc3c2s1	none
CC(C)c1ccc(/C=C/C2=NNC(=O)CC2)cc1	BaF3 tox 30, Ba/F3 V617F tox 38
CCC(C)NC(=O)CSc1nc2ccccc2c(=O)n1Cc1ccc(OC)cc1 (stereo not drawn)	L major viab 55 (no result: b-catenin transl)
O=C(Nc1cccc(S(=O)(=O)N2CCCC2)c1)c1ccc2c(=O)n3c(nc2c1)CCCCC3	L major viab 82.4
Cn1c(N2CCN(C(=O)C34CC5CC(CC(C5)C3)C4)CC2)nc2ccccc21	none (no result: MT stabilizer, BaF3 tox, APP transl inh, L major viab, Ba/F3 V617F tox)
O=C(NCc1ccccc1)c1cccc(COc2ccccc2Cl)c1	none
COC(=O)c1ccc(SC)cn1	none
C=CCN(C)CC/C=C1\c2ccccc2CSc2ccccc21	L major viab 99.8
CCOC(=O)C1=C(C)Nc2nc(=S)[nH]n2C1c1ccc(Cl)cc1 (stereo not drawn)	L major viab 94
CS(=O)(=O)c1ccc2nc(NC(=O)c3cc(-c4ccccc4)nn3-c3ccccc3)sc2c1	L major viab 100
O=C(OC(C(=O)NCc1ccc2c(c1)OCO2)c1ccncc1)c1ccc(Cl)nc1 (stereo not drawn)	BaF3 tox 80.6
CC(NC(=O)c1ccc(N)cc1)c1ccccc1 (stereo not drawn)	none
COc1ccc(N(CC(=O)Nc2ccc(S(=O)(=O)N3CCOCC3)cc2)S(=O)(=O)c2ccccc2)cc1	L major viab 58.2
CCn1c(SCC(=O)N2CCCc3ccccc32)nnc1-c1ccoc1C	none
CC(=O)c1cccc(NC(=O)CSc2ccc(-c3ccc4c(c3)OCO4)nn2)c1	none
COc1ccc2c(=O)cc(-c3cccnc3)oc2c1OC	none (no result: MT stabilizer, APP transl inh, L major viab)
COc1ccc(/C=C/C(=O)N2CCN(C)CC2)cc1S(=O)(=O)N1CCCCC1	none
COC(=O)C1=C(C)N(c2ccc(S(N)(=O)=O)cc2)C(=O)C1	none
O=C(Cn1nnc(-c2cccs2)n1)NNC(=O)c1ccccc1Cl	none (no result: MT stabilizer, APP transl inh, L major viab)
CCCc1nc(SCC(=O)Nc2cc(C)on2)c2ccccc2n1	none
O=C(c1ccc([N+](=O)[O-])s1)N1CCc2ccccc2C1	L major viab 94.2
CCOC(=O)CNC(=S)N(Cc1ccccc1)Cc1cccnc1	none (no result: b-catenin transl)
Cc1ccc(C(=O)N/C(=C\c2ccc(-c3ccc(Br)cc3)o2)C(=O)NCCCN(C)C)cc1	BaF3 tox 60.2, L major viab 100.5
COc1ccc(C(=O)/C=C/c2ccc(C)cc2)c(OC(=O)c2ccc([N+](=O)[O-])cc2)c1	none
Cc1c(C(=O)O)c(C(=O)O)nc2ccc(N3CCOCC3)cc12	none
CCOC(=O)COc1c(/C=N\O)cc(Cl)cc1OC	none
CCc1cc(=O)oc2cc(OC(C)=O)cc(OC(C)=O)c12	L major viab 56
CCNC(=O)COC(=O)CCC(=O)c1cccs1	none
O=C(CSCc1ccc([N+](=O)[O-])cc1)NC1CCCCCC1	none
C=CCn1c(SCc2cc(=O)n3cc(C)ccc3n2)nnc1-c1cccc(C)c1	L major viab 52
CCSc1nc(-c2ccccc2)nc(C(Cl)Cl)n1	APP transl inh 47
CCOC(=O)C1=C(N)Oc2cc(C)n(C)c(=O)c2C1c1ccncc1 (stereo not drawn)	none
CCN(Cc1ccccc1)C(=O)C1CCN(Cc2ccc(OC)c(OC)c2OC)CC1	none
COc1ccc(-c2nnc(SCc3cc(C)ccc3C)n2N)cc1	none
Brc1cccc(OCCCCN2CCCCC2)c1	L major viab 98
O=c1c2cc(NC(=S)NC3CCN(Cc4ccccc4)CC3)ccc2nc2n1CCCCC2	L major viab 54
COCc1c(C(=O)OCC(=O)N2c3ccccc3NC(=O)C2(C)C)oc2ccccc12	none (no result: b-catenin transl)
COc1ccc(Cl)cc1C(=O)N(Cc1nc(-c2cccc(C)c2)no1)C(C)C	L major viab 85 (no result: b-catenin transl)
O=C(NCc1ccc2c(c1)OCO2)C1CCCN1S(=O)(=O)c1ccc(F)cc1 (stereo not drawn)	none (no result: MT stabilizer, APP transl inh, L major viab)
Cc1ccc([N+](=O)[O-])cc1NC(=O)CN(C1CCCCC1)S(=O)(=O)c1ccc(Cl)cc1	L major viab 73.3 (no result: APP transl inh)
C(=C\c1ccccc1)/CSc1nnc(-c2ccccn2)n1Cc1ccco1	MT stabilizer 29, b-catenin transl 53
O=C(CO/N=C\c1ccccc1)Nc1ccccc1C(=O)N1CCOCC1	none
Cc1nn(C)cc1CN1CCC(CO)(CCOc2ccccc2)CC1	L major viab 74.5
CCCc1cc(NCCCO)n2c(nc3ccccc32)c1C#N	none (no result: MT stabilizer, APP transl inh, L major viab)
CCN(CC)S(=O)(=O)c1ccc(Nc2nc3ccccc3n3nnnc23)cc1	L major viab 67 (no result: b-catenin transl)
Cn1c(CNC(=O)c2ccco2)nnc1SCC(=O)Nc1c(F)cc(F)cc1Br	none
CCc1ccc(N(C2C=CS(=O)(=O)C2)S(=O)(=O)c2ccccc2)cc1 (stereo not drawn)	L major viab 59
O=C(c1ccc(C(F)(F)F)cc1)C1CCCN(C(=O)CN2C(=O)CSC2=O)C1 (stereo not drawn)	none
O=c1[nH]nc(-c2ccc(F)cc2)cc1Cc1ccccc1	none (no result: MT stabilizer, APP transl inh, L major viab)

Compound activity from PubChem BioAssay.
